Source: ChEMBL document CHEMBL3739331, “Synthesis and Bioactivities of Kanamycin B-Derived Cationic Amphiphiles” (J Med Chem, 2015)
Converted amounts (≈) assume the structure as drawn. The source made the active and inactive calls. The rule behind the calls is not given here.

Key:
[1] = tested on: Klebsiella pneumoniae; assay: Antibacterial activity against Klebsiella pneumoniae ATCC 27736 by microdilution method; assay type: functional
Procedure, shortened: (§1)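 Broth microdilution MIC against the named bacterial strain, reported in μg/mL; each determination run at least in duplicate.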

[2] = Activity of AAC(3)-4 (unknown origin) assessed as compound acetylation activity by Ellman's method
[3] = tested on: Bacillus subtilis; assay: Antibacterial activity against Bacillus subtilis 168 by microdilution method; assay type: functional; details: subsp. subtilis str. 168; procedure, shortened: as §1
[4] = tested on: Listeria monocytogenes; assay: Antibacterial activity against Listeria monocytogenes ATCC 19115 by microdilution method; assay type: functional; procedure, shortened: as §1
[5] = tested on: Staphylococcus aureus; assay: Antibacterial activity against methicillin-resistant Staphylococcus aureus by microdilution method; assay type: functional
Procedure, shortened: (§2)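 Broth microdilution MIC, in μg/mL, against a panel of Gram-positive and Gram-negative strains. Run at least in duplicate.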

[6] = tested on: Staphylococcus aureus; assay: Antibacterial activity against Staphylococcus aureus ATCC 29213 by microdilution method; assay type: functional; procedure, shortened: as §1
[7] = tested on: Staphylococcus aureus; assay: Antibacterial activity against Staphylococcus aureus NRS382 (USA 100) by microdilution method; assay type: functional; procedure, shortened: as §1
[8] = tested on: Staphylococcus aureus; assay: Antibacterial activity against Staphylococcus aureus NRS383 (USA 200) by microdilution method; assay type: functional; procedure, shortened: as §1
[9] = tested on: Staphylococcus aureus; assay: Antibacterial activity against Staphylococcus aureus NRS385 (USA 300) by microdilution method; assay type: functional; procedure, shortened: as §2
[10] = tested on: Staphylococcus aureus; assay: Antibacterial activity against Staphylococcus aureus NRS22 (USA 600) by microdilution method; assay type: functional; procedure, shortened: as §1
[11] = tested on: Staphylococcus epidermidis; assay: Antibacterial activity against Staphylococcus epidermidis ATCC 12228 by microdilution method; assay type: functional; procedure, shortened: as §1
[12] = tested on: Enterococcus; assay: Antibacterial activity against vancomycin-resistant Enterococcus by microdilution method; assay type: functional; procedure, shortened: as §2
[13] = tested on: Acinetobacter baumannii; assay: Antibacterial activity against Acinetobacter baumannii ATCC 19606 by microdilution method; assay type: functional; procedure, shortened: as §1
[14] = tested on: Enterobacter cloacae; assay: Antibacterial activity against Enterobacter cloacae ATCC 13047 by microdilution method; assay type: functional; procedure, shortened: as §1
[15] = tested on: Escherichia coli; assay: Antibacterial activity against Escherichia coli MC1061 by microdilution method; assay type: functional; procedure, shortened: as §2
[16] = tested on: Pseudomonas aeruginosa; assay: Antibacterial activity against Pseudomonas aeruginosa ATCC 27853 by microdilution method; assay type: functional; procedure, shortened: as §1
[17] = tested on: Salmonella enterica; assay: Antibacterial activity against Salmonella enterica ATCC 14028 by microdilution method; assay type: functional; procedure, shortened: as §1
[18] = tested on: Bacillus subtilis subsp. subtilis str. 168; assay: Activity of Bacillus subtilis 168 APH(2'')-1a assessed as compound phosphorylation activity by Ellman's method
[19] = Activity of AAC(6')-1e/APH(2'')-1a (unknown origin) assessed as compound acetylation activity by Ellman's method
[20] = tested on: Serratia marcescens; assay: Activity of Serratia marcescens AAC(6')-2d assessed as compound acetylation activity by Ellman's method
[21] = tested on: Mycobacterium tuberculosis; assay: Activity of Mycobacterium tuberculosis AAC(2')-1c assessed as compound acetylation activity by Ellman's method
[22] = tested on: Mycobacterium tuberculosis; assay: Activity of Mycobacterium tuberculosis Eis assessed as compound acetylation activity by Ellman's method
[23] = tested on: Candida albicans; assay: Antifungal activity against azole-resistant Candida albicans ATCC 10231 after 48 hrs by microbroth dilution method; assay type: functional; details: ATCC 10231, 48 h
Procedure, shortened: (§3)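 Yeast MIC by broth microdilution, run in duplicate. The aminoglycoside compounds are read as MIC-0 (complete inhibition). Azoles are read as MIC-2 (50% inhibition).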

[24] = tested on: Candida albicans; assay: Antifungal activity against azole-resistant Candida albicans ATCC 64124 after 48 hrs by microbroth dilution method; assay type: functional; details: ATCC 64124, 48 h; procedure, shortened: as §3
[25] = tested on: Candida albicans; assay: Antifungal activity against azole-susceptible Candida albicans ATCC MYA-2876 after 48 hrs by microbroth dilution method; assay type: functional; details: ATCC MYA-2876, 48 h; procedure, shortened: as §3
[26] = tested on: Candida albicans; assay: Antifungal activity against azole-resistant Candida albicans ATCC 90819 after 48 hrs by microbroth dilution method; assay type: functional; details: ATCC 90819, 48 h; procedure, shortened: as §3
[27] = tested on: Candida albicans; assay: Antifungal activity against azole-susceptible Candida albicans ATCC MYA-2310 after 48 hrs by microbroth dilution method; assay type: functional; details: ATCC MYA-2310, 48 h; procedure, shortened: as §3
[28] = tested on: Candida albicans; assay: Antifungal activity against azole-resistant Candida albicans MYA-1237 after 48 hrs by microbroth dilution method; assay type: functional; details: MYA-1237, 48 h; procedure, shortened: as §3
[29] = tested on: Candida albicans; assay: Antifungal activity against azole-resistant Candida albicans MYA-1003 after 48 hrs by microbroth dilution method; assay type: functional; details: MYA-1003, 48 h; procedure, shortened: as §3
[30] = tested on: Aspergillus nidulans; assay: Antifungal activity against Aspergillus nidulans ATCC 38163 after 48 hrs by microbroth dilution method; assay type: functional; details: ATCC 38163, 48 h
Procedure, shortened: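 Filamentous fungus MIC by broth microdilution, run in duplicate. All compounds are read as MIC-0 (complete inhibition).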

[31] = Hemolytic activity against mouse RBC at 100 to 500 ug/ml after 60 mins; assay type: ADME, cell-based; details: erythrocyte, 1 h
[32] = tested on: A549; assay: Cytotoxicity against human A549 cells after 24 hrs by resazurin assay; assay type: cell-based; details: human, a549, 24 h
[33] = Cytotoxicity against human BEAS2B cells after 24 hrs by resazurin assay; assay type: cell-based, BEAS-2B; details: human, beas-2b
[34] = tested on: Mycolicibacterium smegmatis; assay: Antibacterial activity against Mycobacterium smegmatis MC2 155 by microdilution method; assay type: functional; details: str. MC2 155; procedure, shortened: as §2
[35] = tested on: Candida albicans; assay: Antifungal activity against azole-resistant Candida albicans ATCC 64124 at sub-MIC measured over 24 hrs by time-kill assay; assay type: functional, organism-based
Procedure, shortened: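 Time-kill assay on C. albicans ATCC 64124 cultures exposed to test compound at 1/2 MIC, MIC and higher concentrations. Amphotericin B at 1 μg/mL and a no-drug culture serve as controls. CFU are counted at intervals over 24 h.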

| Structure (SMILES) | MIC [1] [µg/mL] | Activity [2] | MIC [3] [µg/mL] | MIC [4] [µg/mL] | MIC [5] [µg/mL] | MIC [6] [µg/mL] | MIC [7] [µg/mL] | MIC [8] [µg/mL] | MIC [9] [µg/mL] | MIC [10] [µg/mL] | MIC [11] [µg/mL] | MIC [12] [µg/mL] | MIC [13] [µg/mL] | MIC [14] [µg/mL] | MIC [15] [µg/mL] | MIC [16] [µg/mL] | MIC [17] [µg/mL] | Activity [18] | Activity [19] | MIC [30] [µg/mL] | also measured |
| --- | --- | --- | --- | --- | --- | --- | --- | --- | --- | --- | --- | --- | --- | --- | --- | --- | --- | --- | --- | --- | --- |
| CCCCCCCCCCCCCCS(=O)(=O)C[C@@H]1O[C@@H](O[C@@H]2[C@@H](O)[C@H](O[C@@H]3O[C@@H](CN)[C@H](O)[C@@H](O)[C@@H]3N)[C@@H](N)C[C@H]2N)[C@@H](O)[C@H](N)[C@H]1O (stereo in doubt) | > 128 | inactive | > 128 | 2 (≈ 2.75 µM) | 128 (≈ 176 µM) | 128 (≈ 176 µM) | 64 (≈ 87.9 µM) | 128 (≈ 176 µM) | 128 (≈ 176 µM) | 64 (≈ 87.9 µM) | > 128 | 32 (≈ 44 µM) | > 128 | > 128 | > 128 | 32 (≈ 44 µM) | 128 (≈ 176 µM) | inactive | inactive | 1.95 (≈ 2.68 µM) | Activity [20]: inactive; Activity [21]: inactive; Activity [22]: inactive; MIC [23]: 3.9 µg/mL (≈ 5.36 µM); MIC [24]: 3.9 µg/mL (≈ 5.36 µM); MIC [25]: 3.9 µg/mL (≈ 5.36 µM); MIC [26]: 7.8 µg/mL (≈ 10.7 µM); MIC [27]: 7.8 µg/mL (≈ 10.7 µM); MIC [28]: 7.8 µg/mL (≈ 10.7 µM); MIC [29]: 7.8 µg/mL (≈ 10.7 µM) |
| CCC(C)n1ncn(-c2ccc(N3CCN(c4ccc(OCC5COC(Cn6cncn6)(c6ccc(Cl)cc6Cl)O5)cc4)CC3)cc2)c1=O (stereo not given) [ITRACONAZOLE] |  |  |  |  |  |  |  |  |  |  |  |  |  |  |  |  |  |  |  | ≤ 1.95 | MIC50 [23]: 0.5 µg/mL (≈ 0.709 µM); MIC50 [24]: > 62.5 µg/mL; MIC50 [25]: 7.8 µg/mL (≈ 11.1 µM); MIC50 [26]: 31.2 µg/mL (≈ 44.2 µM); MIC50 [28]: 31.2 µg/mL (≈ 44.2 µM); MIC50 [29]: 31.2 µg/mL (≈ 44.2 µM) |
| CCCCCCCCSC[C@@H]1O[C@@H](O[C@@H]2[C@@H](O)[C@H](O[C@@H]3O[C@@H](CN)[C@H](O)[C@@H](O)[C@@H]3N)[C@@H](N)C[C@H]2N)[C@@H](O)[C@H](N)[C@H]1O (stereo in doubt) | > 128 | inactive | > 128 | 8 (≈ 13.1 µM) | 128 (≈ 209 µM) | 64 (≈ 105 µM) | 128 (≈ 209 µM) | 64 (≈ 105 µM) | 128 (≈ 209 µM) | 64 (≈ 105 µM) | > 128 | 128 (≈ 209 µM) | > 128 | > 128 | > 128 | 64 (≈ 105 µM) | > 128 | inactive | inactive | 15.6 (≈ 25.5 µM) | Activity [31]: Non-toxic; Activity [32]: Non-toxic; Activity [33]: Non-toxic; MIC [34]: 64 µg/mL (≈ 105 µM); Activity [20]: inactive; Activity [21]: inactive; Activity [22]: inactive; MIC [23]: > 125 µg/mL; MIC [24]: > 125 µg/mL; MIC [25]: > 125 µg/mL; MIC [26]: > 125 µg/mL; MIC [27]: > 125 µg/mL; MIC [28]: > 125 µg/mL; MIC [29]: > 125 µg/mL |
| C[C@@H]1[C@H](O)[C@@H](C)/C=C/C=C/C=C/C=C/C=C/C=C/C=C/[C@H](O[C@@H]2O[C@H](C)[C@@H](O)[C@H](N)[C@@H]2O)C[C@@H]2O[C@](O)(C[C@@H](O)C[C@@H](O)[C@H](O)CC[C@@H](O)C[C@@H](O)CC(=O)O[C@H]1C)C[C@H](O)[C@H]2C(=O)O [AMPHOTERICIN B] |  |  |  |  |  |  |  |  |  |  |  |  |  |  |  |  |  |  |  |  | Activity [35]: Active; Activity [31]: Toxic |
| CCCCCCCCCCCCCCSC[C@H]1O[C@H](O[C@@H]2[C@@H](O)[C@H](O[C@H]3O[C@H](CN)[C@@H](O)C[C@H]3N)[C@@H](N)C[C@H]2N)[C@H](O)[C@@H](N)[C@@H]1O |  |  |  |  |  |  |  |  |  |  |  |  |  |  |  |  |  |  |  | 7.8 (≈ 11.5 µM) |  |
| CCCCCCCCCCCCSC[C@H]1O[C@H](O[C@@H]2[C@@H](O)[C@H](O[C@H]3O[C@H](CN)[C@@H](O)C[C@H]3N)[C@@H](N)C[C@H]2N)[C@H](O)[C@@H](N)[C@@H]1O |  |  |  |  |  |  |  |  |  |  |  |  |  |  |  |  |  |  |  | 7.8 (≈ 12 µM) |  |
